A selection: hits, their analogues and other compounds. The true share with any hit is near 0.99%.
GSK3beta inhib: inhibitors of human GSK3beta kinase. GST-GSK3beta kinase, ADP-Glo luminescence, 60 min; active compounds read low. P49841. 0.038% of 300,000 active. activity score (negative = inhibition), % at 10 µM;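 active = more than half of replicate wells score below -50%, meaning over 50% inhibition versus plate controls; inconclusive = some replicates but at most half score below -50%; inactive = no replicate scores below -50%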;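 also: 0% = median DMSO wells and -100% = median GW8510 positive control wells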
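Assay system: GST-fused GSK3beta enzyme, cell-free / Medium: Tris pH 7.5 buffer with MgCl2, DTT, BSA, heparin / Also added: peptide substrate plus 25 µM ATP (final) / Compound: 10 µM single point / Timing: kinase reaction with compound 60 min at room temperature / Detection: ADP-Glo luminescence / Benchmarks: DMSO neutral wells and GW8510 at 20 µM as positive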
STK33 kinase inh: inhibitors of human STK33 kinase. Q9BYT3. AID 2661. 0.073% of 320,000 active. inhibition, % at 10 µM. purified STK33, MBP phosphorylation, ADP-Glo luminescence;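 active = inhibition at or above 25%, using the most active replicate where run in duplicate; inactive = inhibition below 25%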
Target sequence (Q9BYT3 whole entry, looked up): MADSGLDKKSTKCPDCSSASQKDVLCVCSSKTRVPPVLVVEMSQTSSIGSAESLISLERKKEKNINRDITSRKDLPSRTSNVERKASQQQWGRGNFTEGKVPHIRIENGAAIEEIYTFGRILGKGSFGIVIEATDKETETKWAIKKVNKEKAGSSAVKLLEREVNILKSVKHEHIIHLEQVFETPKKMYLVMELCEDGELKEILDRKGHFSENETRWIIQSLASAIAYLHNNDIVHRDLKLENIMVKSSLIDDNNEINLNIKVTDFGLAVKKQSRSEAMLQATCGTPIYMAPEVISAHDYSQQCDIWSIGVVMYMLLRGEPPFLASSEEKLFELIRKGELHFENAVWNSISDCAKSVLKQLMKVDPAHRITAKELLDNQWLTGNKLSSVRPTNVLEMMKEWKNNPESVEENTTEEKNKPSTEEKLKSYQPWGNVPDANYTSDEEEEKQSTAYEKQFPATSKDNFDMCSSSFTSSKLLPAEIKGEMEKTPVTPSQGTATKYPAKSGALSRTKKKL
Rce1 inhib: inhibitors of yeast Ras-converting enzyme; Q03530; yeast membranes, quenched prenylated peptide cleavage fluorescence; calls only; 0.27% of 290,000 active; AID 2563;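 active = fall in fluorescence gain of 50% or more versus controls, with final raw signal at or below 3038400; inconclusive = same 50% fall but final raw signal above 3038400; inactive = fall in fluorescence gain under 50%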;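 also: plate controls were neutral control wells for no effect and wells lacking membranes for full effect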
DYRK1A inh: Dyrk1A (rat) kinase inhibition; AID 504441; 0.43% of 310,000 active; ADP-Glo luminescence, NFATc1 peptide; inhibition, % at 12.5 µM; Q63470; in the data active = inhibition above about 50%;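 also: plate controls were vehicle with enzyme for no effect and no enzyme for full effect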
AI-2 QS mod: modulates the Vibrio harveyi AI-2 quorum sensing system | 0.4% of 300,000 active | activity change, % at 7.5 µM | Vibrio harveyi JMH597 AI-2 luminescence/OD600 ratio, 9 h; active compounds read low; strain lacks LuxN and CqsS sensors; 0 = neutral-control median; in the data active = activity change below about -75%, passing the limit was not always enough; inconclusive = no clear call, values can overlap the other calls;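 also: luminescence divided by OD600 gain over 9 h not by final OD600 alone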
GSK3 alpha inh: inhibitors of human GSK-3 alpha kinase. inhibition, % at 10 µM. P49840. 0.1% of 320,000 active. ADP-Glo luminescence, 60 min;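 active = more than half of replicates show inhibition above 20%; inconclusive = some but at most half of replicates above 20% inhibition; inactive = no replicate shows inhibition above 20%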;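 also: GST-tagged GSK-3 alpha with peptide substrate and 25 µM ATP; 0% = DMSO neutral wells and 100% = GW8510 positive control wells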
An asterisk follows results filed as active; i = inactive; u = inconclusive; x = not tested or not shown; + = active, no number; ! = repeats disagree.

SMILES	GSK3beta inhib	STK33 kinase inh	Rce1 inhib	DYRK1A inh	AI-2 QS mod	GSK3 alpha inh
O=C(CSc1nnnn1-c1ccc(O)cc1)c1cc2ccccc2o1	1	-1	i	26	-77*	3
CCN1C[C@@H]2[C@@H]3C(=O)N(C)C(=O)[C@@H]3[C@](C)(C(=O)OC)N2C1=NC	x	x	x	-2	x	x
COc1cc2c(C#N)c(N3CCCCC3)nc(N)c2c(N)n1	-20	2	+	28	31	18
NC(=O)[C@H]1CC2(CC(c3cccc(NC(=O)COc4ccc(Cl)cc4)c3)=NO2)CN1C(=O)C(c1ccccc1)c1ccccc1 (stereo partly drawn)	2	0	+	3	19	-1
COc1ccccc1OCCNC(=O)c1cccc(S(=O)(=O)NCc2ccccc2)c1	x	0	x	-3	x	1
CCCc1cc(=O)oc2cc(OCC(=O)N3CCC(C(N)=O)CC3)ccc12	-2	-1	x	4	10	-2
O=C(CCSc1ccc(Cl)cc1)NC12CC3CC(CC(C3)C1)C2	1	-1	+	-1	32	-1
Cc1ccc(S(=O)(=O)c2cn(C)c3cc(N4CCOCC4)c(F)cc3c2=O)cc1	-3	-5	+	-4	27	0
Cc1ccc2c(CN3CCN(Cc4ccc5c(c4)OCO5)CC3)cc(=O)oc2c1C	2	-2	+!	-2	11	-1
O=C(OCC(=O)C12CC3CC(CC(C3)C1)C2)c1ccc(O)cc1O	-2	0	i	-1	28	-1
O=C1CCCc2c1[nH]c1ccccc21	-1	2	i	29	27	0
O=C(Oc1ccc2c(=O)c(Oc3ccc4ccccc4c3)coc2c1)c1ccco1	2	1	i	0	-82*	0
O=C(N/N=C/c1ccccn1)c1sc2ccccc2c1Cl	-18	8	i	64*	u	21
CC(=O)c1cn(CC(=O)Nc2ccccc2F)c2ccccc12	x	1	x	3	x	3
COc1cccc(-n2cnnn2)c1	2	-2	i	-9	-1	2
O=C(Nc1ccc(Cl)cc1)c1csc(-c2ccccc2)n1	-1	1	i	-3	17	-3
COC(=O)COc1cccc(NC(=O)C(c2ccccc2)c2ccccc2)c1	-4	0	i	6	23	0
N#Cc1nccnc1S(=O)(=O)c1cccs1	1	-1	i	x	-132*	6
NC1=NC(=O)C(=Cc2ccccc2)S1	x	x	x	8	x	x
Cc1noc(C)c1CSCC(=O)Nc1nc2ccccc2s1	2	-2	i	12	2	-2
COc1ccccc1C1CCN(C(=O)C2CCCCC2)CC1	2	-2	i	2	4	-2
CC1CCN(c2oc(-c3ccc(F)cc3)nc2C#N)CC1	-2	-2	+	5	3	2
CC(C)Sc1nc2c(c(=O)[nH]1)C(c1cccs1)C1=C(CC(C)(C)CC1=O)N2 (stereo not drawn)	2	-1	i	-3	2	-1
COc1c(C)cccc1C(=O)Nc1ccc(N2CCN(C(=O)c3ccccc3C)CC2)cc1	4	-1	i	8	3	-3
Cc1cc(C(=O)OCC(=O)Nc2cccc(S(=O)(=O)N(C)C)c2)c(C)o1	-1	-2	i	-6	-89*	-3
SMILES	GSK3beta inhib	STK33 kinase inh	Rce1 inhib	DYRK1A inh	AI-2 QS mod	GSK3 alpha inh
Cc1[nH]c(C)c(S(=O)(=O)N2CCCCC2C)c1C(=O)N1CCCC1 (stereo not drawn)	7	-1	i	-3	5	3
O=C(Nc1cc(S(=O)(=O)N2CCOCC2)ccc1N1CCCC1)c1cnccn1	-5	-1	+	-1	-1	-3
Cc1cc(-c2ccc(C)c(S(=O)(=O)Nc3cc(C)on3)c2)on1	0	-2	i	-5	2	x
CCOc1ccc(NC(=S)N(CCc2c(C)[nH]c3ccc(C)cc23)Cc2cccnc2)cc1	-2	2	i	-3	11	-1
Cc1cc(C(=O)CSc2nncs2)c(C)n1Cc1ccco1	2	1	i	-2	82	2
CC(=O)Nc1ccc2c(c1)n(C)c(=O)n2C	0	-1	i	1	30	-3
CCOc1ccc(OCC)c(NC(=O)c2nnn(CC(=O)Nc3cc(C)cc(C)c3)c2N)c1	2	0	+	-3	27	-2
O=C(Nc1ccncc1)c1c(Cl)cccc1Cl	x	-2	x	-3	x	-1
O=C(CCl)N(CCc1ccccc1)CCc1ccccc1	1	-2	i	5	-8	1
O=C(COc1ccccc1Cl)NCCCNC(=O)c1cccnc1	6	4	i	-4	7	0
CC(C)c1ccc(CN(C)C(=O)c2ccc(S(=O)(=O)NCc3ccco3)cc2)cc1	x	x	x	0	x	x
Cc1ccc(S(=O)(=O)/N=C2\C=C(NS(=O)(=O)c3ccccc3)C(=O)c3ccccc32)c(C)c1	x	x	x	7	x	x
O=C(O)c1ccc(N/N=C/c2ccc(-c3cccc(Cl)c3)o2)cc1	-1	0	i	18	-94*	3
O=C(OC[C@@H]1CCCN2CCCC[C@H]12)c1cc2ccccc2oc1=O	2	0	+	6	-4	-2
O=S(=O)(O)c1cc2oc(-c3ccccc3)nc2c2ccccc12	3	-2	+	4	13	-1
CC1CCCCC12NC(=O)N(CC(=O)N1CCN(Cc3ccc(C#N)cc3)CC1)C2=O (stereo not drawn)	x	0	x	x	x	-3
CCn1c2ccccc2c2nc3ccccc3nc21	2	3	i	1	12	2
O=c1[nH]c(=S)ccn1C1OC(CO)C(O)C1O (stereo not drawn)	-1	0	i	-5	-91*	3
COc1cccc(-c2c(C(=O)N/N=C/c3sccc3C)nnn2-c2nonc2N)c1	-2	-2	+	x	21	x
CC1CC(C)CN(S(=O)(=O)c2cccc(C(=O)N3CCN(c4ccc(F)cc4)CC3)c2)C1 (stereo not drawn)	x	1	x	-4	x	-5
COc1cc(-c2nc3ccccn3c2NCc2ccccc2)ccc1SC1CCCCC1	1	7	i	5	19	2
Cc1[nH]nc2c1C(c1cccs1)C1=C(CC(C)(C)CC1=O)N2 (stereo not drawn)	-82*	1	i	x	10	99*
O=C(NCc1ccco1)c1cccc(Nc2nc3ccc(Br)cc3[nH]2)c1	-22	2	i	7	28	0
CCN1CCN(CCCNC(=O)c2ccc(CS(=O)c3ccc(Br)cc3)o2)CC1 (stereo not drawn)	1	0	i	x	3	-1
Clc1ccc2oc(-c3cccnc3)nc2c1	0	-2	i	-8	17	-3
Cc1cccc2nc(CSc3nc4ccccc4o3)cn12	5	0	i	-1	-93*	-1
COc1ccc(CSc2ccc(-c3nc4ccccn4c3NCc3ccccc3)cc2OC)cc1	1	0	+	1	26	-1
